Broadly, the IC80 is the concentration needed for an effect of 80%. Lower therefore signals an effect from little substance. Broadly, the inhibition is the change of the read-out against control, counted positive when it falls. Higher therefore signals a response far below the control. Broadly, the MIC is the lowest concentration found to suppress growth.

Structures are written as SMILES. Values after ≈ are worked out from the molar mass of the structure shown.

The text below walks through data of ChEMBL document CHEMBL1154547, “Salicylanilide esters of N-protected amino acids as novel antimicrobial agents” (Bioorg Med Chem Lett, 2009).

The subject of data set [1] is Pichia kudriavzevii. Kind of data set: Antifungal activity against Candida krusei E28 after 48 hrs by broth microdilution method. Format: functional. The procedure, abridged:
(§1)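 In vitro antifungal screening against eight strains. Compounds tested at concentrations in the range 62.5–1.95 µmol/L.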

Data set [2] concerns Lichtheimia corymbifera. Briefly: Antifungal activity against Absidia corymbifera 272 after 24 hrs by broth microdilution method. Type of data set: functional. The procedure, abridged:
as §1
Background: In broth dilution the organism is exposed to a series of concentrations in liquid medium.

A short description of data set [3]: Lipophilicity, log K of the compound. Type of data set: physicochemical. The procedure, abridged:
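Mobile phase used methanol as organic modifier. The capacity factor k was measured and log k calculated from it. Chiral compounds were measured several times.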

Data set [4] deals with Aspergillus fumigatus. Briefly: Antifungal activity against Aspergillus fumigatus 231 after 24 hrs by broth microdilution method. Type of data set: functional. A digest of the protocol:
as §1

Data set [5] deals with Trichosporon beigelii. Briefly: Antifungal activity against Trichosporon beigelii 1188 after 24 hrs by broth microdilution method. Format: functional. The procedure, abridged: as §1
Data set [6] deals with Lichtheimia corymbifera. Briefly: Antifungal activity against Absidia corymbifera 272 after 48 hrs by broth microdilution method. Format: functional. The procedure, abridged:
as §1

In data set [7] the test system is Candida tropicalis. Briefly: Antifungal activity against Candida tropicalis ATCC 156 after 24 hrs by broth microdilution method. Format: functional. The settings on record: ATCC 156, 24 h. The procedure, abridged:
as §1

Data set [8] relates to Candida albicans. Briefly: Antifungal activity against Candida albicans ATCC 44859 after 48 hrs by broth microdilution method. Type of data set: functional. The following applies: ATCC 44859, 48 h. A digest of the protocol: as §1
Data set [9] relates to Candida tropicalis. Kind of data set: Antifungal activity against Candida tropicalis ATCC 156 after 48 hrs by broth microdilution method. Format: functional. The following applies: ATCC 156, 48 h. A digest of the protocol:
as §1

The test system of data set [10] is Mycobacterium tuberculosis. Kind of data set: Antitubercular activity against Mycobacterium tuberculosis H37Rv at 6.25 ug/ml by microplate alamar blue assay. Type of data set: functional. The procedure, abridged: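 Primary single-concentration screen at the TAACF against M. tuberculosis H37Rv (ATCC 27294) in BACTEC 12B medium, read by Microplate Alamar Blue Assay. Each compound was tested at 6.25 per mL, or at the molar equivalent of the highest-molecular-weight compound in its congener series.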
Background: Resazurin is reduced to fluorescent resorufin, in cell work by metabolically active cells.

In data set [11] the test system is Aspergillus fumigatus. Briefly: Antifungal activity against Aspergillus fumigatus 231 after 48 hrs by broth microdilution method. Format: functional. The procedure, abridged:
as §1

Data set [12] relates to Pichia kudriavzevii. Kind of data set: Antifungal activity against Candida krusei E28 after 24 hrs by broth microdilution method. Format: functional. A digest of the protocol: as §1
Data set [13] deals with Candida albicans. Kind of data set: Antifungal activity against Candida albicans ATCC 44859 after 24 hrs by broth microdilution method. Type of data set: functional. The following applies: ATCC 44859, 24 h. A digest of the protocol: as §1
The test system of data set [14] is Nakaseomyces glabratus. Briefly: Antifungal activity against Candida glabrata 20/I after 48 hrs by broth microdilution method. Format: functional. A digest of the protocol:
as §1

Data set [15] deals with Trichophyton mentagrophytes. Kind of data set: Antifungal activity against Trichophyton mentagrophytes 445 after 48 hrs by broth microdilution method. Format: functional. A digest of the protocol:
as §1

Data set [16] relates to Nakaseomyces glabratus. Kind of data set: Antifungal activity against Candida glabrata 20/I after 24 hrs by broth microdilution method. Type of data set: functional. A digest of the protocol:
as §1

In data set [17] the test system is Trichosporon beigelii. Kind of data set: Antifungal activity against Trichosporon beigelii 1188 after 48 hrs by broth microdilution method. Type of data set: functional. The procedure, abridged: as §1
For data set [18], the system named is Trichophyton mentagrophytes. Kind of data set: Antifungal activity against Trichophyton mentagrophytes 445 after 24 hrs by broth microdilution method. Format: functional. The procedure, abridged:
as §1

Data set [19] concerns Mycobacterium tuberculosis. Briefly: Antitubercular activity against Mycobacterium tuberculosis H37Rv by microplate alamar blue assay. Format: functional.

Take `O=C(CNC(=O)OCc1ccccc1)Oc1ccc(Cl)cc1C(=O)Nc1ccc(Cl)c(Cl)c1`: the IC80 is > 62.5 µg/mL with Pichia kudriavzevii [1]; 62.5 µg/mL (≈ 123 µM) in the data set with Lichtheimia corymbifera [2]; > 62.5 µg/mL in the data set on Aspergillus fumigatus [4]; > 62.5 µg/mL with Trichosporon beigelii [5]; > 62.5 µg/mL in the data set on Lichtheimia corymbifera [6]; > 62.5 µg/mL with Candida tropicalis [7]. Moreover, the IC80 with Candida albicans [8], in the data set on Candida tropicalis [9], in the data set with Aspergillus fumigatus [11], with Pichia kudriavzevii [12], in the data set with Candida albicans [13] and in the data set with Nakaseomyces glabratus [14] was > 62.5 µg/mL throughout. Also, the IC80 in data set [15] is 31.2 µg/mL (≈ 61.5 µM); in the data set on Nakaseomyces glabratus [16] it was > 62.5 µg/mL; with Trichosporon beigelii [17] it was > 62.5 µg/mL; in data set [18], 31.2 µg/mL (≈ 61.5 µM). Further, the “log K” value in [3] was found to be 0.8639. The same compound showed an inhibition at 6.25 µg/mL in data set [10] of 0%. Besides, the MIC in data set [19] was > 6.25 µg/mL.
